Structures are written as SMILES. Calls of active or inactive are those of the source. The rule behind the calls is not given here.

For two compounds, Activity and IC50 results are on record in ChEMBL document CHEMBL4261629 (Bioorg Med Chem, 2018).

Data set [1] relates to PC-12. Nature of the data set: Neuroprotective activity against 6-OHDA-induced toxicity in rat PC12 cells assessed as increase in cell viability at 5 to 10 uM pretreated for 24 hrs followed by 6-OHDA challenge and measured after 12 hrs coincubated with tubastatin A by MTT assay. In kind it is functional, cell-based. An outline of the steps:
(§1)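 Medium was replaced with fresh medium containing H2O2 (400 μM) or 6-OHDA (200 μM), and incubation continued 12 h. Viability was read by MTT assay. Mean ± SD, three independent experiments.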
Background: Tetrazolium assays rely on reduction of a dye to a coloured formazan, in cell work by metabolically active cells.

Data set [2] has as its system PC-12. Description: Neuroprotective activity against H2O2-induced toxicity in rat PC12 cells assessed as cell viability at 5 to 10 uM pretreated for 24 hrs followed by H2O2 challenge and measured after 12 hrs coincubated with tubastatin A by MTT assay relative to control. The data set is classed as functional. An outline of the steps: as §1
Data set [3] relates to PC-12. Description: Cytotoxicity against rat PC12 cells at 20 uM in presence of tubastantin A after 24 hrs by MTT assay. In kind it is cell-based. The following applies: pc-12, 24 h.
Data set [4] is described as follows: Antioxidant activity assessed as tert-butyl hydroperoxide radical scavenging at 10 uM up to 200 mins. The data set is classed as functional. An outline of the steps: (§2)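 Kinetic peroxide scavenging by GSH at 25 °C in 100 mM phosphate buffer, pH 7.5. Final conditions: EDTA 1 mM, GSH 0.25 mM, NADPH 0.50 mM, glutathione reductase 1.3 unit·mL-1, peroxide 0.20 mM (H2O2, t-BuOOH or Cum-OOH), catalyst 10 μM. Scavenging was followed over time, and maximal scavenging was derived. Mean ± SE, three independent experiments.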

For data set [5], the system named is PC-12. Nature of the data set: Cytoprotective activity against H2O2-induced damage in rat PC12 cells assessed as decrease in ROS accumulation preincubated for 24 hrs followed by H2O2 challenge measured after 12 hrs by DCFH-DA dye-based fluorescence analysis. In kind it is functional, cell-based. An outline of the steps:
(§3)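 Intracellular ROS was detected by DCFH-DA staining, which esterases deacetylate and ROS oxidise to fluorescent dichlorofluorescein. Fluorescence was quantified on a microplate reader.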

Data set [6] relates to PC-12. Nature of the data set: Antioxidant activity against H2O2-induced oxidative stress in rat PC12 cells assessed as decrease in ROS accumulation at 5 uM preincubated for 24 hrs followed by H2O2 challenge and measured after 12 hrs by DCFH-DA dye-based fluorescence analysis. In kind it is functional, cell-based. An outline of the steps: as §3
In data set [7] the test system is PC-12. Nature of the data set: Neuroprotective activity against H2O2-induced toxicity in rat PC12 cells assessed as cell viability at 10 uM pretreated for 24 hrs followed by H2O2 challenge and measured after 12 hrs by MTT assay relative to control. The data set is classed as functional, cell-based. A digest of the protocol:
as §1

Data set [8] in a line: Antioxidant activity assessed as H2O2 radical scavenging at 10 uM up to 200 mins. In kind it is functional. A digest of the protocol:
as §2

For data set [9], the system named is PC-12. Description: Antioxidant activity against H2O2-induced oxidative stress in rat PC12 cells assessed as decrease in ROS accumulation at 5 uM preincubated for 24 hrs followed by H2O2 challenge and measured after 12 hrs coincubated with tubastatin A by DCFH-DA dye-based fluorescence analysis. In kind it is functional, cell-based. A digest of the protocol:
as §3

The subject of data set [10] is PC-12. Description: Neuroprotective activity against 6-OHDA-induced toxicity in rat PC12 cells assessed as increase in cell viability at 10 uM pretreated for 24 hrs followed by 6-OHDA challenge and measured after 12 hrs by MTT assay. In kind it is functional, cell-based. A digest of the protocol:
as §1

Data set [11] concerns the target T1, Protein deacetylase HDAC6 (Homo sapiens, UniProt Q9UBN7).
T1 sequence (Q9UBN7 whole entry): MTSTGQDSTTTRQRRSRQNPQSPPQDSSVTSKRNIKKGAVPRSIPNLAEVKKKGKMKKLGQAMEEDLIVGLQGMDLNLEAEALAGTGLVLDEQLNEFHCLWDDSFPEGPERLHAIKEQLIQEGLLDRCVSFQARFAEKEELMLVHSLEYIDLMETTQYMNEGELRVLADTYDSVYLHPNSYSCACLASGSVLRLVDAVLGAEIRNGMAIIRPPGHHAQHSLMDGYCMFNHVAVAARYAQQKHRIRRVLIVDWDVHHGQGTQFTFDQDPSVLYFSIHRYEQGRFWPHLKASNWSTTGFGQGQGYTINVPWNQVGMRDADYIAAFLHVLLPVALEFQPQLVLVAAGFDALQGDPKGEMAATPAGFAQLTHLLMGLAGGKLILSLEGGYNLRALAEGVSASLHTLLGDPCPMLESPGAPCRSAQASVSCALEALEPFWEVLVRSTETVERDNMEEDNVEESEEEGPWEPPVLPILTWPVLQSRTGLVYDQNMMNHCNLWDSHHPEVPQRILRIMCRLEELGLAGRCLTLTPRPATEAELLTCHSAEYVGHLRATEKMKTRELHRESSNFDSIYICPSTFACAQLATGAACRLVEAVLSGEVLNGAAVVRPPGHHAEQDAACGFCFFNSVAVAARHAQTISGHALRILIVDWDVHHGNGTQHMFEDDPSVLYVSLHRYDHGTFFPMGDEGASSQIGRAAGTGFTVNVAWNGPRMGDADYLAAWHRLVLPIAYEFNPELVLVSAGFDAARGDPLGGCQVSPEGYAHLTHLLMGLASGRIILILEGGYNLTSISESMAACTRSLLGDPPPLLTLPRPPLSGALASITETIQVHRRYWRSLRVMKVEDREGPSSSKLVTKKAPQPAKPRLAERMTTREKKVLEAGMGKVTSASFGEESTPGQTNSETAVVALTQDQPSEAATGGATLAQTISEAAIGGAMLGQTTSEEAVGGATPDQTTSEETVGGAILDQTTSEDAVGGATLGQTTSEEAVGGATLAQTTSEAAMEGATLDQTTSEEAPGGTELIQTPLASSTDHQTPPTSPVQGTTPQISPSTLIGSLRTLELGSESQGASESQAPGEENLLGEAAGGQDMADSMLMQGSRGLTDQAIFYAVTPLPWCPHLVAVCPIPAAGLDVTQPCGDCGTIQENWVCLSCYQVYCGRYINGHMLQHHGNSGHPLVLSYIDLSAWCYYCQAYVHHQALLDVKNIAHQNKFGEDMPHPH
Nature of the data set: Inhibition of recombinant human HDAC6 using fluorogenic HDAC substrate preincubated for 15 mins followed by substrate addition and measured after 30 mins by fluorescence analysis.

For data set [12], the system named is PC-12. Description: Neuroprotective activity against 6-OHDA-induced toxicity in rat PC12 cells assessed as increase in cell viability at 5 uM pretreated for 24 hrs followed by 6-OHDA challenge and measured after 12 hrs by MTT assay. In kind it is functional, cell-based. An outline of the steps:
as §1

In data set [13] the test system is PC-12. Description: Cytotoxicity against rat PC12 cells at 20 uM after 24 hrs by MTT assay. The data set is classed as cell-based. The note with it: pc-12, 24 h.
The test system of data set [14] is PC-12. Nature of the data set: Antioxidant activity against H2O2-induced oxidative stress in rat PC12 cells assessed as decrease in ROS accumulation preincubated for 24 hrs followed by H2O2 challenge and measured after 12 hrs coincubated with tubastatin A by DCFH-DA dye-based fluorescence analysis. The data set is classed as functional, cell-based. An outline of the steps:
as §3

Data set [15] relates to PC-12. Description: Cytoprotective activity against H2O2-induced damage in rat PC12 cells assessed as decrease in ROS accumulation preincubated for 24 hrs followed by H2O2 challenge measured after 12 hrs by DCFH-DA dye-based inverted fluorescence microscopic analysis. The data set is classed as functional, cell-based. A digest of the protocol:
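PC12 cells were pretreated with compound (5 or 10 µM), then challenged with H2O2 and stained with DCFH-DA to show ROS. Fluorescence images were taken by inverted fluorescence microscopy.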

The nature of data set [16]: Antioxidant activity assessed as cumene hydroperoxide radical scavenging at 10 uM up to 200 mins. In kind it is functional. An outline of the steps: as §2
In data set [17] the test system is PC-12. Description: Cytotoxicity against rat PC12 cells at 20 uM in presence of ebselen after 24 hrs by MTT assay. The data set is classed as cell-based. The following applies: pc-12, 24 h. An outline of the steps:
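PC12 cells exposed for 24 h to compound at 10 or 20 µM, alone or combined with ebselen. Viability by MTT assay. Mean ± SD of three independent experiments.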

Data set [18] has as its system PC-12. Nature of the data set: Antioxidant activity against H2O2-induced oxidative stress in rat PC12 cells assessed as decrease in ROS accumulation at 5 uM preincubated for 24 hrs followed by H2O2 challenge and measured after 12 hrs coincubated with ebselen by DCFH-DA dye-based fluorescence analysis. In kind it is functional, cell-based. A digest of the protocol: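 PC12 cells pretreated with compound (5 or 10 µM) alone or together with ebselen, then challenged with H2O2. Intracellular ROS detected by DCFH-DA staining, which is deacetylated in cells and oxidised by ROS to fluorescent dichlorofluorescein. Imaged by inverted fluorescence microscopy and quantified on a fluorescence microplate reader.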

Data set [19] deals with PC-12. Description: Neuroprotective activity against 6-OHDA-induced toxicity in rat PC12 cells assessed as increase in cell viability at 5 to 10 uM pretreated for 24 hrs followed by 6-OHDA challenge and measured after 12 hrs coincubated with ebselen by MTT assay. The data set is classed as functional, cell-based. An outline of the steps:
(§4)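 PC12 cells seeded at 1 × 10⁴ cells/well and grown 1 d, then pretreated 24 h with compound, alone or with ebselen. Medium replaced with fresh medium containing the insult (H2O2 400 µM or 6-OHDA 200 µM), incubated 12 h. Viability by MTT assay, relative to control. Mean ± SD of three independent experiments.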

The subject of data set [20] is PC-12. Description: Neuroprotective activity against H2O2-induced toxicity in rat PC12 cells assessed as cell viability at 5 to 10 uM pretreated for 24 hrs followed by H2O2 challenge and measured after 12 hrs coincubated with ebselen by MTT assay relative to control. The data set is classed as functional. An outline of the steps: as §4

Consider `O=c1c2ccccc2[se]n1-c1ccccc1` [EBSELEN], for which the outcome in the data set with PC-12 [1], in the data set with PC-12 [5], in the data set with PC-12 [6], in the data set on PC-12 [7], in the data set with PC-12 [9] and in the data set on PC-12 [10] was Active. Moreover, the outcome in the data set on PC-12 [12], in the data set on PC-12 [14] and in the data set with PC-12 [15] was Active. In addition, the Activity in the data set with PC-12 [2] is 90%; with PC-12 [3], “Non-Toxic”; in data set [4] it was 71%; in data set [8], 51%; with PC-12 [13] it was “Non-Toxic”; in data set [16], 29%. Also, the concentration for half-maximal inhibition (IC50) in [11] was 11.5 µM.
With `CN1CCc2c(c3ccccc3n2Cc2ccc(C(=O)NO)cc2)C1` [TUBASTATIN A], the Activity result in the data set on PC-12 [17] was “Non-Toxic”; in the data set with PC-12 [13], “Non-Toxic”; in the data set with PC-12 [14], “Dose-dependent effect”; with PC-12 [20] it was 90%. Besides, the outcome in the data set with PC-12 [18], in the data set with PC-12 [5], in the data set with PC-12 [6], in the data set with PC-12 [7], in the data set on PC-12 [10] and in the data set with PC-12 [19] was Active. Moreover, the outcome in the data set on PC-12 [12] and with PC-12 [15] was Active.

As usually defined, the IC50 is the midpoint of a concentration-inhibition curve.
